The text below walks through data of ChEMBL document CHEMBL1145126, “Novel derivatives of benzo[b]thieno[2,3-c]quinolones: synthesis, photochemical synthesis, and antitumor evaluation” (J Med Chem, 2003).

The test system of one experiment is Caco-2. The experiment is described as follows: In vitro inhibitory effect on growth of human CaCo-2 tumor cell line. Type of experiment: functional, cell-based.
For experiment [1], the system named is HBL. In words: In vitro inhibitory effect on growth of human HBL tumor cell line. Format: functional, cell-based.
In another experiment the test system is HeLa. The experiment is described as follows: In vitro inhibitory effect on growth of human HeLa tumor cell line. Format: functional, cell-based.
The next experiment deals with HEp-2. In words: In vitro inhibitory effect on growth of human Hep-2 tumor cell line. Format: functional, cell-based.
The next experiment relates to MCF7. The experiment is described as follows: In vitro inhibitory effect on growth of human MCF-7 tumor cell line. Type of experiment: functional, cell-based.
The test system of a further experiment is WI-38. The experiment is described as follows: In vitro inhibitory effect on growth of human normal WI-38 cell line. Format: functional, cell-based.
In a further experiment the test system is MIA PaCa-2. In words: In vitro inhibitory effect on growth of human MIAPaCa-2 tumor cell line. Format: functional, cell-based.
Another experiment deals with ME67.1. In words: In vitro inhibitory effect on growth of human ME 67.1 tumor cell line. Format: functional, cell-based.
In another experiment the test system is ME67.3. In words: In vitro inhibitory effect on growth of human ME 67.3 tumor cell line. Type of experiment: functional, cell-based.
Experiment [2] has as its system Melanoma cell. The experiment is described as follows: Percentage of apoptotic cells after treatment of Melanoma cells with 5*10e-6 M compound for 5 hr. Type of experiment: functional, Homo sapiens. In a few lines: (§1)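 HBL melanoma cells seeded at 2 × 10^5 cells/mL, exposed after 48 h to compound for 5 h, then washed in PBS and stained with Annexin-V-FLUOS for 15 min at ambient temperature. Scored by fluorescence microscopy as apoptotic (green) cells over total cells.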

The subject of experiment [3] is HBL. In words: Effect on adhesion of Melanoma cell line (HBL) at 10*10e-5 M at 1 hr incubation time. Type of experiment: functional, Homo sapiens. In a few lines: (§2)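 HBL melanoma cells exposed to compound at the stated concentration and time; cells still attached to the plastic substratum quantified by MTT test. Result given as ratio (%) of treated to control cells; one of three parallel experiments reported.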

In experiment [4] the test system is HBL. In words: Effect on adhesion of Melanoma cell line (HBL) at 10*10e-5 M at 24 hr incubation time. Type of experiment: functional, Homo sapiens. In a few lines:
as §2

In experiment [5] the test system is HBL. In words: Effect on adhesion of Melanoma cell line (HBL) at 10*10e-5 M at 2 hr incubation time. Type of experiment: functional, Homo sapiens. The method in brief: as §2
The subject of experiment [6] is HBL. In words: Effect on adhesion of Melanoma cell line (HBL) at 10*10e-5 M at 3h incubation time. Type of experiment: functional, Homo sapiens. In a few lines:
as §2

The subject of experiment [7] is HBL. The experiment is described as follows: Effect on adhesion of Melanoma cell line (HBL) at 5*10e-6 M at 1 hr incubation time. Type of experiment: functional, Homo sapiens. The method in brief:
as §2

Experiment [8] concerns HBL. In words: Effect on adhesion of Melanoma cell line (HBL) at 5*10e-6 M at 24 hr incubation time. Type of experiment: functional, Homo sapiens. In a few lines: as §2
Experiment [9] relates to HBL. In words: Effect on adhesion of Melanoma cell line (HBL) at 5*10e-6 M at 3h incubation time. Format: functional, Homo sapiens. The method in brief: as §2
Experiment [10] has as its system Melanoma cell. In words: Percentage of apoptotic cells after treatment of Melanoma cells with 1*10e-5 M compound for 5 hr. Type of experiment: functional, Homo sapiens. In a few lines: as §1
Experiment [11] relates to Melanoma cell. In words: Percentage of apoptotic cells after treatment of Melanoma cells with 1*10e-6 M compound for 5 hr. Type of experiment: functional, Homo sapiens. The method in brief:
as §1

For experiment [12], the system named is HBL. The experiment is described as follows: Effect on adhesion of Melanoma cell line (HBL) at 5*10e-6 M at 2 hr incubation time. Format: functional, Homo sapiens. In a few lines:
as §2

By IC50 is commonly meant the concentration at which inhibition is half-maximal.

In the case of `CN(C)CCCn1c(=O)c2sc3cc([N+](=O)[O-])ccc3c2c2ccccc21`, the IC50 in the experiment on Caco-2 came to 0.79 µM; with HBL [1], 1.2 µM; in the experiment with HeLa, 1 µM; with HEp-2, 3.54 µM; in the experiment with MCF7 it was 5.8 µM; with WI-38, 2.4 µM. Further, the IC50 in the experiment with MIA PaCa-2 was determined as 1.25 µM.
With `CN(C)CCCN(C(=O)c1ccc2c(c1)sc1c(O)nc3ccccc3c12)c1ccccc1`, the IC50 was 4.79 µM in the experiment on Caco-2; 0.67 µM in the experiment with HBL [1]; 34.7 µM in the experiment on HeLa; 3.16 µM in the experiment on HEp-2; 19.5 µM with MCF7; 10 µM in the experiment on WI-38. This compound also displayed an IC50 with MIA PaCa-2 of 4.79 µM.
Consider `COc1ccc2c(c1)sc1c(=O)n(CCCN(C)C)c3ccccc3c12`, for which the IC50 with Caco-2 came out at 0.47 µM; with HBL [1], 1.58 µM; in the experiment with HeLa, 0.85 µM; in the experiment with HEp-2, 2.96 µM; in the experiment on MCF7, 2.2 µM; in the experiment with WI-38, 2.3 µM. In the experiment with MIA PaCa-2, this compound came in with an IC50 of 0.51 µM.
With `CN(C)CCCNC(=O)c1ccc2c(c1)sc1c(O)nc3ccccc3c12`, the IC50 with Caco-2 was 3.8 µM; in the experiment with HBL [1], 1 µM; in the experiment on HeLa it was 6.3 µM; in the experiment on HEp-2 it was 6.6 µM; in the experiment on MCF7, 10 µM; in the experiment on WI-38, 4.4 µM. Besides, half-maximal inhibition in the experiment with MIA PaCa-2 (IC50) was put at 6.6 µM.
With `CN(C)CCCn1c(=O)c2sc3cc(F)ccc3c2c2ccccc21`, the IC50 was 0.98 µM with Caco-2; 3.98 µM in the experiment with HBL [1]; 0.65 µM in the experiment on HeLa; 3.16 µM in the experiment on HEp-2; 4.6 µM with MCF7; 2.9 µM in the experiment with WI-38. The compound also displayed an IC50 in the experiment with MIA PaCa-2 of 2.5 µM.
With `Cc1ccc2c(c1)sc1c(=O)n(CCCN(C)C)c3ccccc3c12`, the IC50 was 1.7 µM in the experiment on Caco-2; 1.1 µM with HBL [1]; 1 µM with HeLa; 3.63 µM in the experiment on HEp-2; 4.5 µM in the experiment on MCF7; 2.45 µM in the experiment on WI-38. Also, half-maximal inhibition with MIA PaCa-2 (IC50) was put at 1.1 µM.
In the case of `CN(C)CCCn1c(=O)c2sc3ccccc3c2c2ccccc21`, the IC50 in the experiment with Caco-2 was determined as 0.62 µM; with HBL [1], 0.58 µM; in the experiment on HeLa it was 2.5 µM; with HEp-2, 3.63 µM; in the experiment on MCF7, 4.27 µM; in the experiment with WI-38 it was 4.5 µM. Further, in the experiment on MIA PaCa-2, the IC50 was 1.4 µM.
Take `COC(=O)c1ccc2c(c1)sc1c(=O)n(CCCN(C)C)c3ccccc3c12`: the half-maximal inhibitory concentration (IC50) in the experiment with Caco-2 worked out at 0.47 µM; with HBL [1] it was 0.35 µM; in the experiment on HeLa, 1.3 µM; in the experiment with HEp-2, 0.65 µM; in the experiment on MCF7, 0.59 µM; in the experiment with WI-38, 1.6 µM. The compound also yielded an IC50 in the experiment on MIA PaCa-2 of 1 µM.
Take `CN(C)CCCn1c(=O)c2sc3cc(C(=O)Nc4ccccc4)ccc3c2c2ccccc21`: the half-inhibitory concentration (IC50) with Caco-2 is 0.49 µM; in the experiment on HBL [1] it was 0.01 µM; with HeLa, 2.8 µM; in the experiment with HEp-2, 1.77 µM; in the experiment on ME67.1, 0.79 µM; with ME67.3, 0.19 µM. Also, the figures for the IC50 in the experiment with MCF7, in the experiment on WI-38 and with MIA PaCa-2 were 2.63 µM, 2.3 µM and 1 µM, respectively. Also, the Apoptotic cell in the experiment on Melanoma cell [2] was determined as 29%; with Melanoma cell [10] it was 35%; in the experiment on Melanoma cell [11], 9%. The Ratio in the experiment with HBL [3] worked out at 87%; in the experiment with HBL [4], 28%; in the experiment on HBL [5], 87%; with HBL [6], 81%; in the experiment with HBL [7], 90%; in the experiment on HBL [8], 62%. Moreover, the Ratio in the experiment with HBL [9] came out at 95%; with HBL [12], 98%.
